Experimental data from different studies.
Protocols differ between the studies behind these lines.
CSF1R autoinhibited: Macrophage colony-stimulating factor 1 receptor, autoinhibited (CSF1R, Homo sapiens, UniProt P07333)
CSF1R: Macrophage colony-stimulating factor 1 receptor (CSF1R, Homo sapiens, UniProt P07333)

SMILES	target	test	setting	remaining binding [%]
O=C(NCCCN1CCOCC1)c1ccc(Nc2nccc(-c3cc4ccccc4s3)n2)cc1	CSF1R autoinhibited	binding, competition with immobilised ligand	1 µM	83
CCN1CCN(Cc2ccc(C(=O)Nc3ccc(C)c(Oc4ccc5c(c4)CC(=O)N5)c3)cc2C(F)(F)F)CC1	CSF1R autoinhibited	binding, competition with immobilised ligand	1 µM	100
CC1CCCN1c1nccc(-c2cnn3ncccc23)n1 (stereo not drawn)	CSF1R	binding	1 µM	100
O=c1nc(-c2ccccn2)sc2ccccc12	CSF1R	cell-free assay, competition with immobilised ligand	1 µM	85
N[C@H]1CCN(c2nccc(-c3cnn4ncccc34)n2)C1	CSF1R	binding	1 µM	100
O=C(c1ccc(Nc2ncc(Cl)c(-c3ccc(Cl)s3)n2)cc1)N1CCC(N2CCCC2)CC1	CSF1R	binding, competition with immobilised ligand	1 µM	5.1
COc1ccnn2ncc(-c3ccnc(N(C)C)n3)c12	CSF1R	binding	1 µM	100
CCOCCn1cc(C(=O)Nc2ccc(-n3nc(-c4cccnc4)cc3C(F)(F)F)cn2)ccc1=O	CSF1R autoinhibited	cell-free assay, competition with immobilised ligand	1 µM	100
COc1cnc(Nc2cccc(S(N)(=O)=O)c2)nc1N1CCN(c2ccccc2)C(=O)C1	CSF1R	binding, competition with immobilised ligand	1 µM	100
Cc1cnc(Nc2ccc(C(=O)N3CCC(N4CCCC4)CC3)cc2)nc1-c1cc2ccccc2s1	CSF1R autoinhibited	binding, competition with immobilised ligand	1 µM	45
CC(=O)N1CCC(c2ccc(C(=O)NC3=NCCN3)cc2C(F)(F)F)CC1	CSF1R	cell-free assay, competition with immobilised ligand	1 µM	100
CN(C)c1ncc(F)c(-c2cnn3ncccc23)n1	CSF1R autoinhibited	binding	1 µM	69
CCS(=O)(=O)c1cc2cc(C[C@@](O)(CC(C)(C)c3ccc(F)cc3C(N)=O)C(F)(F)F)[nH]c2cn1	CSF1R	cell-free assay, competition with immobilised ligand	1 µM	100
COc1ncc2cc3ccccc3nc2c1C#N	CSF1R autoinhibited	cell-free assay, competition with immobilised ligand	5 µM	97
CC(=O)C1=C(C)N(c2cccc(C(F)(F)F)c2)C(=O)N[C@@H]1c1ccc(C#N)nc1	CSF1R autoinhibited	cell-free assay, competition with immobilised ligand	1 µM	100
CNC(=O)[C@@H]1CC[C@@H](n2c(-c3ccc4cnccc4c3)nc3ccc(C(=O)NCc4cccc(C(N)=O)c4)cc32)C1	CSF1R	binding, competition with immobilised ligand	1 µM	100
O=C(NCCCN1CCOCC1)c1ccc(Nc2ncc(Cl)c(-c3ccc(Cl)s3)n2)cc1	CSF1R	binding, competition with immobilised ligand	1 µM	15
c1cnn2ncc(-c3ccnc(N4CCC45COC5)n3)c2c1	CSF1R autoinhibited	binding	1 µM	64

SMILES	target	test	setting	remaining binding [%]
COc1cnc(Nc2cccc(S(N)(=O)=O)c2)nc1N1CCN(c2ccccc2)CC1	CSF1R autoinhibited	binding, competition with immobilised ligand	1 µM	99
C=CC(=O)N1CCC(C(=O)NCC(=O)N2CCN(c3nc(-c4cnc(N)nc4C(F)F)nc(N4CCOCC4)n3)CC2)CC1	CSF1R	binding, competition with immobilised ligand	1 µM	77
CN([C@@H]1CCc2c(CC(=O)O)c3cc(S(C)(=O)=O)ccc3n2C1)S(=O)(=O)c1ccc(F)cc1	CSF1R autoinhibited	cell-free assay, competition with immobilised ligand	1 µM	93
N#Cc1ccccc1CSc1nnc2c(n1)[nH]c1ccccc12	CSF1R	binding, competition with immobilised ligand	10 µM	100
Cc1nc(NC(=O)N2CCC[C@H]2C(N)=O)sc1-c1ccnc(C(C)(C)C(F)(F)F)c1	CSF1R	binding, competition with immobilised ligand	10 µM	68
CCC(=O)N[C@H]1CC[C@@H](C(=O)N(C)c2ccc(-c3nc4ccccc4o3)cc2)C1	CSF1R autoinhibited	cell-free assay, competition with immobilised ligand	1 µM	56
FC(F)(F)Oc1cccc(-c2cnc3ccc(-c4ccncc4)nn23)c1	CSF1R	cell-free assay, competition with immobilised ligand	5 µM	59
O=C(O)[C@H]1[C@H](Cn2nnc3ccccc3c2=O)CC[C@@H]1C(=O)c1ccc(OCCC2CCOCC2)cc1	CSF1R autoinhibited	cell-free assay, competition with immobilised ligand	1 µM	100
O=C(c1ccc(Nc2nccc(-c3cc4ccccc4s3)n2)cc1)N1CCC(N2CCCC2)CC1	CSF1R	binding, competition with immobilised ligand	1 µM	42
O=C(Nc1c[nH]nc1C(=O)NC1CCNCC1)c1cc(F)cc(F)c1	CSF1R autoinhibited	binding, competition with immobilised ligand	1 µM	90
O=C(c1ccc(Nc2ncc(Cl)c(-c3cc4ccccc4s3)n2)cc1)N1CCC(N2CCCC2)CC1	CSF1R	binding, competition with immobilised ligand	1 µM	24
c1cncc(-c2cccc(Nc3nccc(NC4CCCCC4)n3)c2)c1	CSF1R autoinhibited	binding, competition with immobilised ligand	10 µM	0
C[C@@H](c1ccc(-n2cnc3c(N)ncnc32)cc1)N1CCc2nn(C)c(Cc3ccccc3)c2C1=O	CSF1R autoinhibited	binding, competition with immobilised ligand	0.1 µM	81
Nc1ncc2c(n1)-c1c([nH]c3ccc(C#CC4CC4)cc13)CCCC2	CSF1R	binding, competition with immobilised ligand	1 µM	98
CN(CCCC(F)(F)F)c1nccc(-c2cnn3ncccc23)n1	CSF1R	binding	1 µM	93
C[C@@H]1CN(c2ccc3ncc(-c4ccc5[nH]nc(C6CC6)c5c4)n3n2)C[C@H](C)O1	CSF1R	binding, competition with immobilised ligand	50 nM	100
C[C@H]1CCN(c2nccc(-c3cnn4ncccc34)n2)C1	CSF1R autoinhibited	binding	1 µM	75
O=C(NCC1CCOCC1)c1n[nH]cc1NC(=O)c1c(F)cccc1F	CSF1R autoinhibited	binding, competition with immobilised ligand	1 µM	62
